The target in test [1] is Potassium voltage-gated channel subfamily KQT member 2 (Mus musculus) (UniProt Q9Z351). The test can be described thus: Increased outward current at -40 mV mediated by mouse KCNQ2 channel expressed in Xenopus laevis oocytes at 5 uM; Insoluble. The test is classed as functional, cell-based. To be noted: Oocyte. The gist of the method: (§1)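 Mouse KCNQ2 (mKCNQ2) currents recorded from Xenopus oocytes by two-electrode voltage clamp. Holding potential -90 mV, with about 5 s steps in +10 mV increments up to +40 mV. Records digitized at 5 kHz. Each compound applied at a single concentration (1, 5 or 20 µM) in at least 3 oocytes. Value is the mean percent change in current relative to the drug-free control (100%).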
Potassium voltage-gated channel subfamily KQT member 2 (Mus musculus), sequence (Q9Z351 whole entry): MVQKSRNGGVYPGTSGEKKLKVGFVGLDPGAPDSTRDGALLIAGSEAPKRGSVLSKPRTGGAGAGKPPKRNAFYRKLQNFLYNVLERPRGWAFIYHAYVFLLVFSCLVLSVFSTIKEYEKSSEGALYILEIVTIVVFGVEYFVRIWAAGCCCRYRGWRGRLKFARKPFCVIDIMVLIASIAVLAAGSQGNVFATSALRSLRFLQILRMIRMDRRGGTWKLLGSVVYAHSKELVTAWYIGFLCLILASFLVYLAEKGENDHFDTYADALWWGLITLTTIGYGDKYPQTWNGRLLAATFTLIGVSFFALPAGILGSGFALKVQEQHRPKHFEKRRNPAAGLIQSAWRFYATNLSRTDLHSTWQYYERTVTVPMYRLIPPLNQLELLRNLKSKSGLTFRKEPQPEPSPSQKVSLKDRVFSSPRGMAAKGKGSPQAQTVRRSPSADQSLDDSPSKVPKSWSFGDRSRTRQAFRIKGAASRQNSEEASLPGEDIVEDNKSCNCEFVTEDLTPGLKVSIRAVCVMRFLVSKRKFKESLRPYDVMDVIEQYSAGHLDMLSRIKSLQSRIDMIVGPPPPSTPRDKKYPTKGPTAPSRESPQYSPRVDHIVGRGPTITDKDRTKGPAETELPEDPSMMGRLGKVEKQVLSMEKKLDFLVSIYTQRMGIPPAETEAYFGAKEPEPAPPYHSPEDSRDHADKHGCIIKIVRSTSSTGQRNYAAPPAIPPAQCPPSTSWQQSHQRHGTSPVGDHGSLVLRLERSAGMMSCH

Test [2] has the same target. The test can be described thus: Increased outward current at -40 mV mediated by mouse KCNQ2 channel expressed in Xenopus laevis oocytes at 20 uM; Insoluble. The conditions noted are these: Oocyte. The test is classed as functional, cell-based. The method, boiled down: as §1
Test [3] shares this target. The test is described as follows: Increased outward current at -40 mV mediated by mouse KCNQ2 channel expressed in Xenopus laevis oocytes at 1 uM. The test is classed as functional, cell-based. The conditions noted are these: Oocyte. The gist of the method: as §1
In test [4] the target is Potassium voltage-gated channel subfamily KQT member 2 (Mus musculus, UniProt Q9Z351). The test is described as follows: Increased outward current at -40 mV mediated by mouse KCNQ2 channel expressed in Xenopus laevis oocytes. In kind it is functional, cell-based, Oocyte.
Potassium voltage-gated channel subfamily KQT member 2, sequence (Q9Z351 whole entry): as above
Test [5] deals with Potassium voltage-gated channel subfamily KQT member 2 (Mus musculus) (UniProt Q9Z351). The test can be described thus: Increased outward current at -40 mV mediated by mouse KCNQ2 channel expressed in Xenopus laevis oocytes at 20 uM. In kind it is functional, cell-based. To be noted: Oocyte. The gist of the method: as §1
Test [6] has the same target. The test can be described thus: Increased outward current at -40 mV mediated by mouse KCNQ2 channel expressed in Xenopus laevis oocytes at 100 nM. In kind it is functional, cell-based. To be noted: Oocyte.

Structures are written as SMILES.

By EC50 is commonly meant the concentration that produces a half-maximal response.

For the molecule `Nc1c(O)nc2cc(C(F)(F)F)ccc2c1Cc1cc(Cl)ccc1O`, the Increase result in test [1] is “Insoluble”; in test [2], “Insoluble”; in test [3], 89%.

On to `O=c1[nH]c2ccc(C(F)(F)F)cc2c(Cc2cc(Cl)ccc2O)c1NS(=O)(=O)C(F)(F)F`, for which the EC50 in test [4] amounted to 0.663 µM.

The molecule `CCOC(=O)Nc1ccc(NCc2ccc(F)cc2)cc1N` registered an Increase in test [5] of 269%.

The molecule `Nc1c(O)nc2ccc(C(F)(F)F)cc2c1Cc1cc(Cl)ccc1O` returned an Increase in test [5] of 122%.

`O=S(=O)(Nc1c(O)nc2cc(C(F)(F)F)ccc2c1Cc1cccc(Cl)c1)C(F)(F)F` displayed an Increase in test [5] of 220%.

Take `O=S(=O)(Nc1c(O)nc2cc(C(F)(F)F)ccc2c1Cc1cc(Cl)ccc1O)C(F)(F)F`: the Increase in test [3] worked out at 190%; in test [5], 271%.

In turn, `COc1ccc(Cl)cc1Cc1c(NS(=O)(=O)C(F)(F)F)c(O)nc2ccc(C(F)(F)F)cc12` yielded an Increase in test [5] of 231%.

In turn, `O=S(=O)(Nc1c(O)nc2ccccc2c1Cc1ccccc1)C(F)(F)F` yielded an Increase in test [5] of 131%.

Take `O=S(=O)(Nc1c(O)nc2cc(C(F)(F)F)ccc2c1Cc1ccccc1O)C(F)(F)F`: in test [5], the Increase came to 277%.

Molecule `Nc1c(O)nc2ccccc2c1Cc1ccccc1` had an Increase in test [5] of 103%.

As for `O=S(=O)(Nc1c(O)nc2ccc(C(F)(F)F)cc2c1Cc1cc(Cl)ccc1O)C(F)(F)F`, the results for the Increase in test [3], in test [6] and in test [5] were 217%, 143% and 284%, respectively.

As for `COc1ccccc1Cc1c(NS(=O)(=O)C(F)(F)F)c(O)nc2cc(C(F)(F)F)ccc12`, the Increase in test [5] was 254%.

In turn, `O=S(=O)(Nc1c(O)nc2cc(C(F)(F)F)ccc2c1Cc1ccccc1)C(F)(F)F` showed an Increase in test [5] of 223%.

The values are drawn from ChEMBL document CHEMBL1148224, “The synthesis and structure-activity relationships of 3-amino-4-benzylquinolin-2-ones; discovery of novel KCNQ2 channel openers” (Bioorg Med Chem Lett, 2004).
